Assay outcomes: PubChem, The Scripps Research Institute Molecular Screening Center
Sampled rows, rich in hits. Any-hit rate of the full collection: about 4.5%.
TAAR1 antagonist – antagonists of human TAAR1. Q96RJ0. CHO RD-HGA16 TAAR1, Fluo-8 calcium fluorescence, antagonist. inhibition, % at 3 µM. 360,000 tested, 1.5% active;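 active = inhibition above a per-plate cutoff, the mean inhibition of test compounds on that plate plus 3 SD, cut at about 49% in these data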;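 note: 0% = DMSO plus EC80 beta-PEA response and 100% = DMSO alone without agonist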
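Material: RD-HGA16 CHO cells with stable hTAAR1 and Gα16; Dosing: single nominal final test compound concentration of 3 µM; Schedule: seeding 17-24 h prior, 75-min 37 °C, 30-min RT dye loading; Detection: kinetic Fluo-8 calcium fluorescence measurement; Measure: % inhibition from peak post-agonist over basal fluorescence ratio; Benchmarks: vehicle and agonist controls.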
CHO parental Ca – counter-screen for OX1R antagonists: effect in parental CHO cells. parental CHO-K1, ATP-induced calcium, Fluo-8 fluorescence. 330,000 tested, 0.63% active. inhibition, % at 5.6 µM. AID 463079;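 active = inhibition above that plate's mean sample inhibition plus 3 SD, cut at about 26% in these data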;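 note: 0% = ATP-challenged DMSO wells and 100% = DMSO wells without ATP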
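Material – parental CHO cells · Reagent – ATP stimulus · Compound – single nominal dose of 5.6 µM per compound · Detection – Fluo-8 fluorescence · Read-out basis – percent inhibition of calcium signal · Controls – ATP-challenged DMSO wells low, unchallenged DMSO wells high · Repeats – no replicates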
OX1R antag-1 – antagonists of human orexin 1 receptor (OX1R); O43613; OX1R-expressing cells, FRET antagonist read-out; inhibition, % at 6.6 µM; 330,000 tested, 1.8% active; in the data active = inhibition mostly above about 38%, no sharp cut-off; inactive = mostly below about 40%;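 note: 0% = agonist challenge alone and 100% = reference antagonist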
Target sequence (O43613 whole entry, looked up): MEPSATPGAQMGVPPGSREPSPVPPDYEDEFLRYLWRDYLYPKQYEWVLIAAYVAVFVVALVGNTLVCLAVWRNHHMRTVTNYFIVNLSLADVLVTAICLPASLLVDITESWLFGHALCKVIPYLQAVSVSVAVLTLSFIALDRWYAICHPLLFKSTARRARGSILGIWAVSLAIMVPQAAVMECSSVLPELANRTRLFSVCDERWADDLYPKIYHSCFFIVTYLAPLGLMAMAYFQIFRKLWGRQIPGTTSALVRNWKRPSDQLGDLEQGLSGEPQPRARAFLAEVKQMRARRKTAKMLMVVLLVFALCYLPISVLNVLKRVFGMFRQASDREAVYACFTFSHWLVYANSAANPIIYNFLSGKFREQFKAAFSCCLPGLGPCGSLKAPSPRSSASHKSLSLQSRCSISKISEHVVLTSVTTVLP
OX1R antag-2 – blocks the human orexin 1 receptor; O43613; CHO/OX1R cells, Fluo-8 calcium fluorescence, orexin A; inhibition, % at 5 µM; 330,000 tested, 0.43% active; AID 434989;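 active = inhibition above its plate's threshold, mean inhibition of all tested compounds on the plate plus 3 SD, cut at about 37% in these data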;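 note: 0% = orexin A challenge wells and 100% = SB-334867-A antagonist wells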
GPR7 antag – antagonists of human GPR7 (neuropeptides B/W receptor 1); P48145; inhibition, % at 4.4 µM; 290,000 tested, 1.1% active; GPR7-expressing cells, fluorescence antagonist assay; in the data active = inhibition above about 16%, passing the limit was not always enough;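 note: cells stimulated with the agonist NPW; 0% = agonist with vehicle and 100% = vehicle without agonist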
Target sequence (P48145 whole entry, looked up): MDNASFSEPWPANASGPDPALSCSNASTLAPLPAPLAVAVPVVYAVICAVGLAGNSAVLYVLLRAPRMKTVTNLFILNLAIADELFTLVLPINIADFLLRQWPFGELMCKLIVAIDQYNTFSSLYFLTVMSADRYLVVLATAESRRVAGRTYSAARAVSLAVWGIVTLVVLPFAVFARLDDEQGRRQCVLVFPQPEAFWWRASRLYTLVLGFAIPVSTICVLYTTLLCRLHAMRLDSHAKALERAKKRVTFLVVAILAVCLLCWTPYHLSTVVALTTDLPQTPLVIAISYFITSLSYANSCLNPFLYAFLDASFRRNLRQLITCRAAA
TAAR1 agonist – human TAAR1 agonism; Q96RJ0; CHO RD-HGA16 TAAR1, Fluo-8 calcium fluorescence; vehicle wells 0%, saturating PEA agonist 100%; activation, % at 3 µM; 360,000 tested, 0.99% active; AID 624467;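 active = activation above the mean activation of all test compounds in the run plus 3 SD, cut at about 38% in these data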
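Assay system – CHO-derived RD-HGA16 cells with stable Gα16 and human TAAR1 · Compound dosing – one-point dosing at 3 µM (nominal) · Incubation – 17-24 h seeding, 75 min 37 °C dye, 30 min RT · Measured by – kinetic Fluo-8 calcium fluorescence · Control set – DMSO vehicle as 0%, PEA at EC100 as 100% · Repeats – single well for each compound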
Active calls of the source: *; nt = no result given.

SMILES	TAAR1 antagonist	CHO parental Ca	OX1R antag-1	OX1R antag-2	GPR7 antag	TAAR1 agonist
O=C(N/N=C/c1cc2c(cc1Br)OCO2)c1cc2ccccc2o1	6.4	-16.0	76.0*	-1.3	-16.5	0.4
CC(C)Oc1cccc(-c2cc(C(=O)N3CCN(c4ncccn4)CC3)c3ccccc3n2)c1	51.5*	-3.3	14.9	-17.0	1.3	33.0
COc1ccc(F)cc1-c1cc(NC(C)=O)c2ncc(-c3cccc(C(F)(F)F)c3)n2c1	42.1	nt	nt	nt	nt	1.1
O=C(O)c1cccc(NC(=S)N/N=C/c2ccccc2OCc2ccc(Br)cc2)c1	-0.8	42.1*	49.8	16.3	-8.4	-1.6
CCN1C(=O)[C@H]2[C@@H](c3ccc(OC)cc3)N[C@]3(CCCN(Cc4ccc(C(F)(F)F)cc4)C3=O)[C@H]2C1=O	-2.4	nt	nt	nt	nt	1.1
O=C(N/N=C\c1c(F)c(F)c(F)c(F)c1F)c1ccc(-c2ccccc2)cc1	-3.3	-6.6	4.8	-11.4	-9.2	1.9
CC(NC(=O)Cn1ncc(Cl)c(Cl)c1=O)C12CC3CC(CC(C3)C1)C2 (centres undefined)	nt	11.5	21.2	26.5	23.4*	nt
COc1ccccc1CNc1nc(NCc2ccccc2)nc2ccsc12	95.4*	nt	nt	nt	nt	50.5*
O=C(CN1C(=O)/C(=C/c2ccccc2)SC1=S)NNC(=O)c1ccccc1O	-15.2	0.1	13.8	-5.7	-4.0	9.8
C[C@@H]1CN(C(=O)OC(C)(C)C)CCN1c1ccc(N2CCN(Cc3ccccc3)[C@@H](C)C2)c(C#N)c1	-8.0	nt	nt	nt	nt	-1.3
FC(F)Oc1ccc(NC(=S)NCc2ccccc2)cc1Cl	28.0	34.0*	13.9	9.2	12.6	6.2
CN(C)c1ccc(C=C2SC(=S)N(Cc3ccco3)C2=O)cc1	53.4*	nt	nt	nt	nt	43.8*
Cc1nc2ccc(NS(=O)(=O)c3ccc4c(c3)OCCO4)cc2s1	5.2	31.2	26.9	44.9*	15.1	17.8
COC(=O)c1ccc(N2CCOCC2)c(NC(=O)Nc2cccc(OC)c2)c1	5.6	0.9	9.2	-20.2	5.0	2.1
NC1=NC(=O)/C(=C\c2cc([N+](=O)[O-])ccc2Cl)S1	5.3	3.5	49.3*	-14.1	-8.9	5.1
CC(C)[C@@H](C(=O)NC1CCCC1)N1C(=O)N2CCc3c([nH]c4ccccc34)[C@@]2(C)C1=O	6.0	-21.9	32.0	-28.5	10.9	-1.8
COC(=O)[C@]12CCCCC=C1N(Cc1cccc3ccccc13)C(=O)[C@H](CC(=O)NCc1ccccc1)C2	42.1	nt	nt	nt	nt	1.8
CC(Cc1cccs1)NC(=S)Nc1ccc(Cl)cc1 (centres undefined)	11.7	18.5	59.6*	0.8	-0.6	12.7
NNC(=O)c1sccc1OCc1ccc(F)cc1	8.6	-41.6	17.5	-35.5	-5.5	6.9
CC(NC(=S)Nc1ccc(OC(F)F)c(Cl)c1)C(C)(C)C (centres undefined)	30.6	34.3*	24.4	37.8*	11.2	8.9
COc1ccccc1OC(=O)Nc1ccc(Cl)cc1	24.4	31.2*	10.2	-2.8	-5.2	5.9
CC(C)C[C@H]1COc2ccc(Cl)cc2S(=O)(=O)N1	1.6	nt	nt	nt	nt	-2.4
Cc1cc(C)c(S(=O)(=O)N(CC(=O)N2CCCC2)C2CCCCC2)c(C)c1	-0.7	-15.6	23.5	-18.0	15.6*	3.2
O=C1/C(=C/c2cccs2)SC(=S)N1CCC(=O)N1CCCCC1CCO (centres undefined)	21.7	-19.4	48.3*	16.7	12.3	7.6
CCCOc1ccc(/C=C/C(=O)N2CCN(C(=O)c3ccco3)CC2)cc1OC	9.8	nt	nt	nt	nt	3.8
SMILES	TAAR1 antagonist	CHO parental Ca	OX1R antag-1	OX1R antag-2	GPR7 antag	TAAR1 agonist
CCc1nc(C(N)=O)c2[nH]c(=O)n(-c3ccccc3F)c2n1	-23.0	0.2	-1.0	2.9	-8.5	0.1
CCNC(=O)C1(C)CCN(C(=O)c2c(F)cccc2F)C1 (centres undefined)	-8.0	nt	nt	nt	nt	0.0
CCOC(=O)c1ccc(-n2cccc2/C=C2\NC(=O)NC2=O)cc1	50.5*	-18.4	12.3	-5.4	nt	16.3
CC1(C(=O)NS(=O)(=O)c2ccccc2)CCN1C(=O)CC1CC1 (centres undefined)	8.3	nt	nt	nt	nt	0.7
Cc1ccc([N+](=O)[O-])cc1NC(=O)c1ccccc1	6.0	1.8	20.8	-14.7	-0.7	-0.9
COC(=O)CC#C[C@H](C)[C@@H](NS(C)(=O)=O)C(C)(C)COCc1ccccc1	-6.9	nt	nt	nt	nt	-0.4
C/C(=N\NC(=O)c1ccccc1)c1ccc(N2CCOCC2)cc1	4.0	5.3	14.6	-3.3	6.0	-0.8
CC1(c2cccc(Br)c2)NC(=O)N(CC(=O)N2CCc3ccccc32)C1=O (centres undefined)	6.9	-1.0	6.0	-14.7	nt	5.9
CCOC(=O)C1(Cc2ccc(Cl)cc2)CCN(C(C)Cc2ccc(O)c(OC)c2)CC1 (centres undefined)	25.6	38.1*	15.3	-15.3	5.5	21.3
FC(F)Oc1ccc(C2=Nn3c(nnc3-c3ccccc3Cl)SC2)cc1OCC1CC1	5.4	-21.8	13.4	-10.0	nt	2.3
COc1ccc(N2CCN(C(=O)c3ccc(NS(=O)(=O)c4ccc(F)c(F)c4)cc3)CC2)cc1	-4.7	39.6*	14.6	13.5	8.7	5.0
CCc1ccccc1NC(=O)C1CCCN(c2nccc(C)n2)C1 (centres undefined)	-11.1	-24.0	9.3	-26.5	-13.6	-2.0
CCNC(=O)C1CCCN(Cc2cc(-c3ccccc3)on2)CC1 (centres undefined)	-16.3	nt	nt	nt	nt	3.1
Cc1ccc2nc(CSc3nc(C)cc(C)c3C#N)[nH]c2c1	19.0	-9.7	41.4*	-27.7	1.1	4.6
CCOC(=O)C[C@@H]1OC[C@H](Cc2ccccc2)N1S(=O)(=O)c1ccc(C)cc1	-10.5	nt	nt	nt	nt	-0.3
Cc1ccc(C)c(S(=O)(=O)N2CCCC2CNC(=O)C(=O)NC2CC2)c1 (centres undefined)	-0.4	-8.2	23.8	-11.2	nt	2.0
O=C(COC(=O)c1cc([N+](=O)[O-])ccc1N1CCOCC1)NC1CCCCC1	-20.0	-19.8	52.8*	-28.1	nt	2.0
C=CCC1CCCCC1=C(C#N)c1ccccc1 (centres undefined)	-1.3	nt	nt	nt	nt	2.5
COc1ccc2c(c1)[C@]1(C(=O)N2C)C2=C(CCCC2=O)Oc2cc(C)oc(=O)c21	-5.0	nt	nt	nt	nt	0.2
CCn1cc(C(=O)N2CCCC(C(=O)c3cccc(C(F)(F)F)c3)C2)cn1 (centres undefined)	-2.4	nt	nt	nt	nt	-0.2
Cc1ccccc1C(=O)Nc1ccc(C(=O)N/N=C/c2ccc(O)c(Br)c2)cc1	52.0*	-20.7	16.5	-9.1	8.4	10.0
CC(C)Cc1ccc(-c2cc3nc(NCCc4ccc(S(N)(=O)=O)cc4)ccn3n2)cc1	67.3*	nt	nt	nt	nt	23.1
CN(C(=O)c1cccc(NC(=O)Cc2ccc(NC(=O)C3CCN(C(=O)CCc4ccccc4)CC3)cc2)c1)C1CCCC1	-10.7	nt	nt	nt	nt	0.8
CC1(O)C(=O)C2(C)C=CC1C1C(=O)N(c3ccccc3)C(=O)C12 (centres undefined)	-6.2	nt	nt	nt	nt	1.0
O=C(CSc1ccc2ccccc2n1)N1CCC(c2noc3ccc(F)cc23)CC1	31.4	-9.6	55.0*	2.7	-5.4	8.1
Cc1cccnc1CN1CCN(C(=O)c2cc(COc3ccc4ncccc4c3)on2)CC1	8.5	59.5*	53.0	49.2*	-9.3	9.6
